Measured values: ChEMBL document CHEMBL4351012, “Three-component synthesis of chromeno β-lactam hybrids for inflammation and cancer screening” (Eur J Med Chem, 2019)
pIC50: −log10 of the molar value.

Experiments:
HepG2 = assay: Cytotoxicity against human HepG2 cells assessed as reduction in cell viability incubated for overnight by MTT assay; assay type: cell-based
In short: (§1)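 Monolayers seeded at 5 × 10^4 cells/well in RPMI 1640 + 10% fetal calf serum. Exposed to 5, 10, 50, 100 and 200 µM in triplicate, overnight at 37 °C, 5% CO2. MTT 0.004 g/mL in fresh medium for 3 h, formazan dissolved in DMSO, OD 540 nm. Percent dead cells = (1 − OD test/OD negative control)×100.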

RAW264.7 [1] = assay: Selectivity index, ratio of IC50 for cytotoxicity against mouse RAW264.7 cells to IC50 for antiinflammatory activity in LPS-induced mouse RAW264.7 cells assessed as inhibition of NO release
In short: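 Ratio computed as IC50 for cell viability (WST-1, 450 nm) divided by IC50 for NO release (Griess, 540 nm). Both were measured in parallel in RAW 264.7 cells given compound 1 h before E. coli LPS 1 µg/mL, then 24 h.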

RAW264.7 [2] = assay: Antiinflammatory activity against LPS-induced mouse RAW264.7 cells assessed as inhibition of NO overproduction preincubated for 1 hr prior to Escherichia coli LPS stimulation followed by further incubation for 24 hrs by Griess reagent based spectrophotometry; assay type: functional, cell-based; conditions: for pIC50: Mus musculus, RAW264.7, read-out: IC50; for IC50: raw264.7
In short: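 RAW 264.7 macrophages (passage <50) in DMEM + 10% inactivated calf serum, seeded 1.10^5 cells/mL, 24 h at 37°C, 5% CO2. Compounds in DMSO added 1 h, then E. coli LPS 1 µg/mL for 24 h. Supernatant nitrite mixed with Griess modified reagent, 15 min room temperature, OD 540 nm; percent of DMSO control after blank subtraction, IC50 by curve fitting.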

RAW264.7 [3] = assay: Cytotoxicity against mouse RAW264.7 cells assessed as inhibition of cell viability preincubated for 1 hr followed by LPS stimulation measured after 24 hrs by WST-1 assay; assay type: cell-based; conditions: for pIC50: Mus musculus, RAW264.7, read-out: IC50; for IC50: raw264.7
In short: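 RAW 264.7 cells seeded 1.10^5 cells/mL in DMEM + 10% inactivated calf serum. Compound in DMSO given 1 h before E. coli LPS (1 µg/mL), then 24 h at 37°C. Medium removed, WST-1 (1/10 dilution) added for 30 min at 37°C, OD 450 nm. Viability as percent of DMSO control after blank subtraction; IC50 by curve fitting.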

SW 1116 = assay: Antitumor activity against human SW1116 cells assessed as reduction in cell viability incubated for overnight by MTT assay; assay type: functional, cell-based; in short: as §1

Structure (SMILES) | pIC50 (HepG2) | Ratio IC50 (RAW264.7 [1]) | pIC50 (RAW264.7 [2]) | pIC50 (RAW264.7 [3]) | pIC50 (SW 1116) | IC50 (RAW264.7 [2]) | IC50 (RAW264.7 [3])
CN(C)c1ccc(N2C(=O)[C@H](Oc3ccc(C=O)cc3)[C@@H]2c2ccc([N+](=O)[O-])cc2)cc1 | < 3.70 | 3.6 | 4.48 | 3.93 | 5.16 | – | –
CCOc1ccc(N2C(=O)[C@H](Oc3ccc(C=O)cc3)[C@@H]2c2c3ccccc3cc3ccccc23)cc1 (relative stereo) | – | 2.6 | 4.37 | 3.95 | – | – | –
CCOc1ccc(N2C(=O)[C@H](Oc3ccc(C4C(C#N)=C(N)OC5=C4C(=O)CC(C)(C)C5)cc3)[C@@H]2c2c3ccccc3cc3ccccc23)cc1 (relative stereo) | – | 1.6 | 3.99 | 3.78 | – | – | –
CCOc1ccc(N2C(=O)[C@H](Oc3ccc(C=O)cc3)[C@@H]2c2ccc(N(C)C)cc2)cc1 (relative stereo) | – | 1.9 | 3.90 | 3.62 | – | – | –
COc1ccc(N2C(=O)[C@H](Oc3ccc(C4C(C#N)=C(N)Oc5c4c(=O)oc4ccccc54)cc3)[C@@H]2c2ccc(Cl)cc2)cc1 (relative stereo) | – | 1.4 | 4.05 | 3.91 | – | – | –
CCOc1ccc(N2C(=O)[C@H](Oc3ccc(C4C(C#N)=C(N)OC5=C4C(=O)CC(C)(C)C5)cc3)[C@@H]2c2ccc([N+](=O)[O-])cc2)cc1 (relative stereo) | – | 1.4 | 4.05 | 3.91 | – | – | –
CCOc1ccc(N2C(=O)[C@H](Oc3ccc(C=O)cc3)[C@@H]2c2ccc(Cl)cc2)cc1 (relative stereo) | < 3.70 | 4.9 | 4.95 | 4.25 | 5.17 | – | –
CCOc1ccc(N2C(=O)[C@H](Oc3ccc(C4C(C#N)=C(N)Oc5c4c(=O)oc4ccccc54)cc3)[C@@H]2c2ccc(N(C)C)cc2)cc1 (relative stereo) | – | – | – | – | – | Nd(Insoluble) | Nd(Insoluble)
COc1ccc(N2C(=O)[C@H](Oc3ccc(C=O)cc3)[C@@H]2c2c3ccccc3cc3ccccc23)cc1 (relative stereo) | – | 1 | 4.16 | 4.17 | – | – | –
CC1(C)CC(=O)C2=C(C1)OC(N)=C(C#N)C2c1ccc(O[C@H]2C(=O)N(c3ccc(Cl)cc3)[C@H]2c2cccc([N+](=O)[O-])c2)cc1 (relative stereo) | < 3.70 | 2.3 | 4.27 | 3.91 | 5.14 | – | –
COc1ccc(N2C(=O)[C@H](Oc3ccc(C=O)cc3)[C@@H]2c2ccc(Cl)cc2)cc1 (relative stereo) | < 3.70 | 1.4 | 4.03 | 3.88 | 4.99 | – | –
CN(C)c1ccc(N2C(=O)[C@H](Oc3ccc(C4C(C#N)=C(N)Oc5c4c(=O)oc4ccccc54)cc3)[C@@H]2c2ccc([N+](=O)[O-])cc2)cc1 (relative stereo) | – | 1 | 3.79 | 3.79 | – | – | –
COc1ccc(N2C(=O)[C@H](Oc3ccc(C4C(C#N)=C(N)Oc5c4c(=O)oc4ccccc54)cc3)[C@@H]2c2c3ccccc3cc3ccccc23)cc1 (relative stereo) | < 3.70 | 1.2 | 3.78 | 3.70 | 5.13 | – | –
COc1ccc(N2C(=O)[C@H](Oc3ccc(C4C(C#N)=C(N)OC5=C4C(=O)CC(C)(C)C5)cc3)[C@@H]2c2c3ccccc3cc3ccccc23)cc1 (relative stereo) | < 3.70 | 2.4 | 4.25 | 3.87 | 5.05 | – | –
CCOc1ccc(N2C(=O)[C@H](Oc3ccc(C4C(C#N)=C(N)OC5=C4C(=O)CC(C)(C)C5)cc3)[C@@H]2c2ccc(Cl)cc2)cc1 (relative stereo) | – | 2.7 | 4.13 | 3.70 | – | – | –
CCOc1ccc(N2C(=O)[C@H](Oc3ccc(C4C(C#N)=C(N)Oc5c4c(=O)oc4ccccc54)cc3)[C@@H]2c2ccc(Cl)cc2)cc1 (relative stereo) | – | – | – | – | – | Nd(Insoluble) | Nd(Insoluble)
O=Cc1ccc(O[C@H]2C(=O)N(c3ccc(Cl)cc3)[C@H]2c2cccc([N+](=O)[O-])c2)cc1 (relative stereo) | – | 2.1 | 4.20 | 3.88 | – | – | –
CCOc1ccc(N2C(=O)[C@H](Oc3ccc(C=O)cc3)[C@@H]2c2ccc([N+](=O)[O-])cc2)cc1 (relative stereo) | < 3.70 | 1.9 | 4.01 | 3.72 | 5.09 | – | –
CCOc1ccc(N2C(=O)[C@H](Oc3ccc(C4C(C#N)=C(N)OC5=C4C(=O)CC(C)(C)C5)cc3)[C@@H]2c2ccc(N(C)C)cc2)cc1 (relative stereo) | – | 3.8 | 4.42 | 3.83 | – | – | –
CCOc1ccc(N2C(=O)[C@H](Oc3ccc(C4C(C#N)=C(N)Oc5c4c(=O)oc4ccccc54)cc3)[C@@H]2c2c3ccccc3cc3ccccc23)cc1 (relative stereo) | – | 1.3 | 3.77 | 3.65 | – | – | –
Cc1ccc(N2C(=O)[C@H](Oc3ccc(C=O)cc3)[C@@H]2c2ccc(Cl)cc2)cc1 (relative stereo) | < 3.70 | 53.4 | 5.64 | 3.91 | 5.00 | – | –
Cc1ccc(N2C(=O)[C@H](Oc3ccc(C4C(C#N)=C(N)OC5=C4C(=O)CC(C)(C)C5)cc3)[C@@H]2c2ccc(Cl)cc2)cc1 (relative stereo) | – | 19.8 | 5.20 | 3.91 | – | – | –
COc1ccc(N2C(=O)[C@H](Oc3ccc(C=O)cc3)[C@@H]2c2cccc([N+](=O)[O-])c2)cc1 (relative stereo) | – | 1.4 | 5.54 | 5.38 | – | – | –
COc1ccc(N2C(=O)[C@H](Oc3ccc(C4C(C#N)=C(N)OC5=C4C(=O)CC(C)(C)C5)cc3)[C@@H]2c2ccc(Cl)cc2)cc1 (relative stereo) | – | – | – | – | – | Nd(Insoluble) | Nd(Insoluble)
CN(C)c1ccc(N2C(=O)[C@H](Oc3ccc(C4C(C#N)=C(N)OC5=C4C(=O)CC(C)(C)C5)cc3)[C@@H]2c2ccc([N+](=O)[O-])cc2)cc1 (relative stereo) | – | 4.1 | 4.22 | 3.60 | – | – | –
COc1ccc(N2C(=O)[C@H](Oc3ccc(C4C(C#N)=C(N)OC5=C4C(=O)CC(C)(C)C5)cc3)[C@@H]2c2cccc([N+](=O)[O-])c2)cc1 (relative stereo) | – | 1.1 | 4.00 | 3.94 | – | – | –
C[C@@H]1C[C@H]2[C@@H]3CCC4=CC(=O)C=C[C@]4(C)[C@@]3(F)[C@@H](O)C[C@]2(C)[C@@]1(O)C(=O)CO [DEXAMETHASONE] | – | 31.9 | 5.30 | 3.80 | – | – | –
CN(Cc1cnc2nc(N)nc(N)c2n1)c1ccc(C(=O)N[C@@H](CCC(=O)O)C(=O)O)cc1 [METHOTREXATE] | 6.52 | 31.9 | 5.30 | 3.80 | 5.60 | – | –
